# Most compounds without a hit are left out; they make up all but 1.4% or so of the library.
# ASAP1 GAP inh: inhibitors of human ASAP1 ArfGAP activity; AID 624377; Q9ULH1; ASAP1-stimulated ARF1 GTP hydrolysis, GDP FP detection; inhibition, % at 16.5 µM; 360,000 compounds, 0.19% hits; in the data active = inhibition above about 25%;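 also: 0% = vehicle with enzyme and substrate and 100% = no enzyme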
# Target sequence (Q9ULH1 325-724 limits assumed): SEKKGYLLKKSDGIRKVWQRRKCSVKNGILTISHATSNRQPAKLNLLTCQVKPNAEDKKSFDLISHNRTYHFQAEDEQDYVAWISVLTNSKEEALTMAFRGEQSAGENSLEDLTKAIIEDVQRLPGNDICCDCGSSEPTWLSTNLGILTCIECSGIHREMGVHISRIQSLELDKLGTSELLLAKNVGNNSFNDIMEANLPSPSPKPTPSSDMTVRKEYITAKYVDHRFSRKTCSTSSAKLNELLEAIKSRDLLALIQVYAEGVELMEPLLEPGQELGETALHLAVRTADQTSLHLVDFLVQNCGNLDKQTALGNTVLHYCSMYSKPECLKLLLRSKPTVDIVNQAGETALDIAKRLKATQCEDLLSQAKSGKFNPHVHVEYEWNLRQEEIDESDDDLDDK
# ARFGAP1 inhibitor: inhibitors of rat ARFGAP1. Q62848. Arfgap1-stimulated ARF1 GTP hydrolysis, GDP FP detection. inhibition, % at 16.5 µM. 360,000 compounds, 0.26% hits. AID 651572;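 active = inhibition above a per-plate limit, mean inhibition of low control wells plus 3 SD, cut at about 25% in these data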;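 also: 0% = DMSO wells with enzyme and 100% = wells lacking Arfgap1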
# Target sequence (Q62848 1-136 limits assumed): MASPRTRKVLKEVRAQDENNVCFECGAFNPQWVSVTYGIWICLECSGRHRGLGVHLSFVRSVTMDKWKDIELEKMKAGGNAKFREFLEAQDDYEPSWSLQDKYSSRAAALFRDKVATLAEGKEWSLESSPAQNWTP
#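 material = rat Arfgap1 catalytic domain, aa 1-136 | also added = human ARF1(Δ1-17)-GTP substrate | compound dosing = one concentration, 16.5 µM, DMSO 1.26% | times = GTP hydrolysis reaction 2 h at 25 °C | measured by = FP, GDP Alexa 633 tracer displaced from anti-GDP antibody, 620/688 nm | evaluation = percent inhibition of Arfgap1-stimulated GTP hydrolysis | replication = single well per compound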
# MsrA inhibitor: inhibits bovine methionine sulfoxide reductase A; 360,000 compounds, 0.75% hits; purified bovine MsrA, absorbance read-out; inhibition, % at 15.5 µM; AID 651718; in the data active = inhibition above about 4.5%;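 also: 0% = vehicle wells with enzyme and 100% = reference inhibitor wells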
# MsrA act: bovine methionine sulfoxide reductase A activation. purified bovine MsrA, absorbance read-out. activation, % at 10.6 µM. 360,000 compounds, 0.3% hits; in the data active = activation above about 7.5%;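 also: 0% = vehicle and 100% = reference activator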
# MsrA activ conf: bovine methionine sulfoxide reductase A activation confirmed | shares compounds with MsrA act | purified bovine MsrA, absorbance read-out | activation, % at 10.6 µM | 1,000 compounds, 12% hits; in the data active = activation above about 4%;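 also: enzyme coupled to thioredoxin and thioredoxin reductase with NADPH; 0% = vehicle wells and 100% = reference activator wells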
# Active calls of the source: *; . = no result given.
SMILES,ASAP1 GAP inh,ARFGAP1 inhibitor,MsrA inhibitor,MsrA act,MsrA activ conf
COc1ccc(Cc2c(C3CCCCC3)nc3cc(C)c(Br)c(C)n23)c(C)c1,3,7,-1,-2,.
NS(=O)(=O)c1ccc(CCNC(=S)NC(=O)c2ccccc2Br)cc1,10,5,0,-4,.
CCN1/C(=C/C=C/c2sc3ccccc3[n+]2CC)Sc2ccccc21,.,.,.,-7,.
CCCCCC(=O)NNC(=S)NC(=O)c1cccc([N+](=O)[O-])c1,-2,9,1,8.9*,1
Cc1nnc(NC(=O)c2nc(S(=O)(=O)Cc3ccccc3)ncc2Cl)s1,9,7,-1,11*,1
Cc1ccc(NC(=O)c2ccc3c(c2)N(CC(=O)NC(C)C)C(=O)C(C)(C)O3)cc1,-8,-10,1,-2,.
CCCCNC(=O)N1CCc2ccccc2C1,-13,1,-2,-1,.
Brc1ccccc1OCCN1CCOCC1,-2,4,-1,9.5*,-3
O=C(CSc1nc2ncccc2[nH]1)c1cccc([N+](=O)[O-])c1,-5,-4,0,8.8*,-2
COCCNC(=O)/C(C#N)=C/c1ccc(C(=O)O)cc1,0,-8,-1,0,.
CC(=O)Nc1ccc(NC(=O)CSc2ccc(-c3cccnc3)nn2)cc1,5,-3,1,-5,.
Cc1ccc(S(=O)(=O)N(CC(=O)Nc2ccccc2C(=O)O)c2ccccc2)cc1,-2,-3,2,7.8*,-3
Clc1ccc(-c2ccc(/C=N/Nc3nncc(-c4ccccc4)n3)o2)cc1,16,-8,-1,-1,.
CCOc1cc(C)c(Cl)cc1S(=O)(=O)NCc1ccc2c(c1)OCO2,15,0,1,7.8*,2
CCn1c(SCC(=O)NNC(=O)c2ccc(OC)cc2)nnc1-c1cccnc1,0,-2,0,-7,.
C=CCN(CC(O)c1cccc([N+](=O)[O-])c1)C(C)CCc1ccccc1 (configuration not stated),-13,-6,1,-3,.
CCC(=O)Nc1nc(CC(=O)Nc2ccccc2)cs1,-14,-19,0,9.4*,0
Cc1cccc(OCC(=O)N(Cc2ccco2)C2CCS(=O)(=O)C2)c1C (configuration not stated),6,-3,-1,-1,.
CC1CCCN(C2=C(NS(=O)(=O)c3ccc(Br)cc3)C(=O)c3ccccc3C2=O)C1 (configuration not stated),-10,8,2,8.9*,1
CC1(C)Cc2cccc(Oc3ccc(S(=O)(=O)N4CCCCC4)cn3)c2O1,15,-7,1,7.7*,-1
CCN(c1ccc(OC)cc1)S(=O)(=O)c1ccc2c(c1)CCN2C(=O)CCC(=O)O,11,-10,-1,-7,.
c1ccc2c(c1)nc(N1CCOCC1)c1nncn12,2,4,4.6*,-1,.
CCOC(=O)c1nn(-c2ccc(C)cc2)c(=O)c2c(N)scc12,-16,-1,1,8.6*,-2
Cn1nc(C(=O)OCC(=O)NCc2ccc(Cl)cc2Cl)c2ccccc2c1=O,-8,6,0,-7,.
O=C(Nc1cccc([N+](=O)[O-])c1)c1ccc([N+](=O)[O-])o1,-5,-9,2,9.8*,5.7*
SMILES,ASAP1 GAP inh,ARFGAP1 inhibitor,MsrA inhibitor,MsrA act,MsrA activ conf
NC1=C(Br)C(=O)c2ccccc2C1=O,9,9,1,9.7*,9.4*
Cc1ccc(C(=O)COC(=O)c2ccc3c(c2)C(=O)N(c2cccc4ncccc24)C3=O)cc1,-3,-9,0,-12,.
CC(=O)Nc1ccc(S(=O)(=O)NC2=C(N3CCN(C)CC3)C(=O)c3ccccc3C2=O)cc1,-2,7,2,26*,1
Cc1ccc(-c2nc(CS(=O)CC(=O)NCCCN3CCN(Cc4ccccc4)CC3)c(C)o2)cc1 (configuration not stated),0,2,0,-11,.
O=C(Nc1cccnc1Cl)c1cccs1,-4,-13,-1,17*,-1
N#Cc1c(-c2cccc(Cl)c2)[nH]c(=S)[nH]c1=O,-4,11,3,5,.
CCOC(=O)Cn1nc(C)c(NC(=O)COc2ccccc2)c1C,-13,-5,-1,8.0*,2
COc1ccc2oc(=O)c(/C(N)=N/NC(=O)c3ccncc3)cc2c1,7,-6,-1,-3,.
CSc1nc2nccc(/C=C\c3ccccc3)n2n1,0,-5,4.9*,-3,.
Cc1ccc(/C=C(\NC(=O)c2ccccc2)C(=O)N2CCCCC2)cc1,-6,-12,-1,-5,.
C(=C\c1ccccc1)/CN1CCN(C(c2ccccc2)c2ccccc2)CC1,8,-8,-1,0,.
OCc1ccccc1SSc1ccccc1CO,15,2,1,11*,6.4*
Nc1nc2c(ncn2[C@@H]2O[C@H](C(=O)N[C@@H](Cc3ccccc3)C(=O)NCC3CCCCC3)[C@@H](O)[C@H]2O)c(=O)[nH]1,-3,-2,0,.,.
CCOc1ccc(C(=O)c2nc3c(n2O)CCCC3)cc1,0,-3,5.0*,-12,.
CCOC(=O)c1c(N)sc(C(=O)OCCOC)c1C,-1,-11,0,-1,.
Cn1c(=O)c2cc(NC(=O)NCc3ccccc3)ccc2n1Cc1ccc(Cl)cc1,19,4,0,-2,.
Cc1ccc(NCc2nnc3n2CCCCC3)c(C)c1,0,-7,0,8.2*,-1
O=C(O)CSc1nnc(Cn2cnc3ccccc32)n1CCc1ccccc1,-11,-2,-1,8.8*,-4
CNc1cncc(-c2cccc(C(C)=O)c2)n1,3,2,4,-3,.
O=C1/C(=C/c2cccnc2)N=C2CCCCCN12,11,3,4.6*,-4,.
COc1ccc(N(CC(=O)NCc2ccc(C)cc2)S(=O)(=O)c2c(C)nn(C)c2C)cc1,-7,4,-1,9.7*,-2
O=C(N/N=C/c1ccc(N2CCOCC2)cc1)c1cccs1,-8,-5,4.6*,-7,.
COC(=O)c1ccc2nc(-c3ccc(C#N)cc3)c(Cc3cccc(F)c3)n2c1,0,-8,-1,-1,.
CCC(=O)NC1=C(NC(C)c2ccccc2)C(=O)c2ccccc2C1=O (configuration not stated),4,-8,0,11*,-1
CCCNC(=O)C1(C)CCCN(Cc2ccc(C(F)(F)F)cc2)C1 (configuration not stated),-10,2,-1,-6,.
Nc1c(Cl)cc(N=Nc2ccccc2)cc1Cl,5,7,0,-2,.
COc1ccc(-c2ccc(SCC(=O)Nc3cccc(C(C)=O)c3)nn2)cc1OC,-2,1,0,-4,.
COc1ccc(-c2noc(CSc3nnc(-c4ccncc4)n3-c3ccc(F)cc3)n2)cc1OC,1,-9,2,18*,0
COc1cccc(NC(=O)CN(C)C(=O)c2ccc(NC(=O)CC3SC(N4CCCC4)=NC3=O)cc2)c1 (configuration not stated),-7,-1,1,-1,.
